Results on three compounds are retold here after ChEMBL document CHEMBL5338733, “Heterobifunctional Ligase Recruiters Enable pan-Degradation of Inhibitor of Apoptosis Proteins” (J Med Chem, 2023).

Common to all, as to assay type: cell-based
Assay [1] addresses T1, Protein cereblon/E3 ubiquitin-protein ligase XIAP (Homo sapiens) (UniProt P98170+Q96SW2). As to the kind of experiment: PROTAC activity at CRBN/IAP in human MM1.S cells assessed as induction of XIAP degradation at 1 uM incubated for 16 hrs by western blot analysis. The procedure, abridged:
(§1)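 MM.1S cells treated 16 h at the stated concentration. Lysed, run on SDS-PAGE and transferred to PVDF. Probed with primary antibodies overnight at 4 °C, then HRP secondaries, with ECL detection. Band densitometry normalized to loading control and to DMSO-treated cells. Averages of at least three independent experiments.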
Background: In western blotting, separated proteins are transferred to a membrane and probed.

Assay [2] has as its target T2, von Hippel-Lindau disease tumor suppressor/E3 ubiquitin-protein ligase XIAP (Homo sapiens) (UniProt P98170+P40337). As to the kind of experiment: PROTAC activity at VHL/IAP in human MM1.S cells assessed as induction of XIAP degradation at 1 uM incubated for 16 hrs by western blot analysis. The method, boiled down:
(§2)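 MM.1S cells (RPMI-1640, 10% FBS, 1% pen/strep, 1% L-glutamine, 37 °C, 5% CO2) exposed to compound or DMSO for 16 h. Lysed in IP lysis buffer, SDS-PAGE, PVDF transfer, primary antibody overnight at 4 °C, HRP secondary, ECL detection. Bands quantified densitometrically, normalized to loading control and DMSO, reported as remaining protein; at least three independent experiments.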

The target of assay [3] is T3, von Hippel-Lindau disease tumor suppressor/Baculoviral IAP repeat-containing protein 3 (Homo sapiens) (UniProt Q13489+P40337). As to the kind of experiment: PROTAC activity at VHL/IAP in human MM1.S cells assessed as induction of cIAP2 degradation at 1 uM incubated for 16 hrs by western blot analysis. The method, boiled down:
as §2

For assay [4], the target named is T4, von Hippel-Lindau disease tumor suppressor/Baculoviral IAP repeat-containing protein 2 (Homo sapiens) (UniProt Q13490+P40337). Kind of assay: PROTAC activity at VHL/IAP in human MM1.S cells assessed as induction of cIAP1 degradation at 1 uM incubated for 16 hrs by western blot analysis. The method, boiled down:
as §2

Assay [5] concerns the target T2, von Hippel-Lindau disease tumor suppressor/E3 ubiquitin-protein ligase XIAP (Homo sapiens). Kind of assay: PROTAC activity at VHL/IAP in human MM1.S cells assessed as induction of XIAP degradation at 10 nM incubated for 16 hrs by western blot analysis. The procedure, abridged:
as §2

Assay [6] concerns the target T3, von Hippel-Lindau disease tumor suppressor/Baculoviral IAP repeat-containing protein 3 (Homo sapiens). Kind of assay: PROTAC activity at VHL/IAP in human MM1.S cells assessed as induction of cIAP2 degradation at 10 nM incubated for 16 hrs by western blot analysis. The procedure, abridged:
as §2

Assay [7] has as its target T4, von Hippel-Lindau disease tumor suppressor/Baculoviral IAP repeat-containing protein 2 (Homo sapiens). As to the kind of experiment: PROTAC activity at VHL/IAP in human MM1.S cells assessed as induction of cIAP1 degradation at 10 nM incubated for 16 hrs by western blot analysis. The procedure, abridged:
as §2

The target of assay [8] is Protein cereblon/Zinc finger protein Aiolos (Homo sapiens) (UniProt Q96SW2+Q9UKT9). As to the kind of experiment: PROTAC activity at CRBN/IKZF3 in human MM1.S cells assessed as induction of IKZF3 degradation at 1 uM incubated for 16 hrs by western blot analysis. The method, boiled down:
as §1

The target of assay [9] is T1, Protein cereblon/E3 ubiquitin-protein ligase XIAP (Homo sapiens). Kind of assay: PROTAC activity at CRBN/IAP in human MM1.S cells assessed as induction of XIAP degradation at 0.1 uM incubated for 3 hrs by diaPASEF-based proteomics analysis. The method, boiled down:
(§3)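 MM.1S cells exposed to DMSO or 0.1 μM compound for 3 h, then washed with PBS and snap-frozen. Lysed in 8 M urea/EPPS pH 8.5 buffer. 50 μg protein reduced, alkylated, precipitated, then digested with LysC and trypsin. Analysed by diaPASEF on timsTOF Pro2. Missing values imputed from a Gaussian distribution; log2 fold change versus DMSO with limma statistics.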

Assay [10] deals with T5, Protein cereblon/Baculoviral IAP repeat-containing protein 2 (Homo sapiens) (UniProt Q13490+Q96SW2). Kind of assay: PROTAC activity at CRBN/IAP in human MM1.S cells assessed as induction of cIAP1 degradation incubated for 16 hrs by western blot analysis. Conditions: dose 0.0001-1 µM. The method, boiled down:
as §1

For assay [11], the target named is T6, Protein cereblon/Baculoviral IAP repeat-containing protein 3 (Homo sapiens) (UniProt Q13489+Q96SW2). As to the kind of experiment: PROTAC activity at CRBN/IAP in human MM1.S cells assessed as induction of cIAP2 degradation incubated for 16 hrs by western blot analysis. Conditions: dose 0.0001-1 µM. The procedure, abridged:
as §1

For assay [12], the target named is T1, Protein cereblon/E3 ubiquitin-protein ligase XIAP (Homo sapiens). Kind of assay: PROTAC activity at CRBN/IAP in human MM1.S cells assessed as induction of XIAP degradation incubated for 16 hrs by western blot analysis. Conditions: dose 0.0001-1 µM. The procedure, abridged: as §1
Assay [13] has as its target T5, Protein cereblon/Baculoviral IAP repeat-containing protein 2 (Homo sapiens). Kind of assay: PROTAC activity at CRBN/IAP in human MM1.S cells assessed as induction of cIAP1 degradation at 0.1 uM by western blot analysis. The conditions noted are these: time 3-96 hrs, TDE = time-dependent effect. The method, boiled down:
as §1

For assay [14], the target named is T6, Protein cereblon/Baculoviral IAP repeat-containing protein 3 (Homo sapiens). As to the kind of experiment: PROTAC activity at CRBN/IAP in human MM1.S cells assessed as induction of cIAP2 degradation at 0.1 uM by western blot analysis. The conditions noted are these: time 3-96 hrs, TDE = time-dependent effect. The procedure, abridged:
as §1

For assay [15], the target named is T1, Protein cereblon/E3 ubiquitin-protein ligase XIAP (Homo sapiens). As to the kind of experiment: PROTAC activity at CRBN/IAP in human MM1.S cells assessed as induction of XIAP degradation at 0.1 uM by western blot analysis. Conditions: time 3-96 hrs, TDE = time-dependent effect.
Assay [16] deals with T5, Protein cereblon/Baculoviral IAP repeat-containing protein 2 (Homo sapiens). Kind of assay: PROTAC activity at CRBN/IAP in human MM1.S cells assessed as induction of cIAP1 degradation at 10 nM incubated for 16 hrs by western blot analysis. The method, boiled down: as §1
Assay [17] addresses T1, Protein cereblon/E3 ubiquitin-protein ligase XIAP (Homo sapiens). Kind of assay: PROTAC activity at CRBN/IAP in human MM1.S cells assessed as induction of XIAP degradation at 10 nM incubated for 16 hrs by western blot analysis.
Assay [18] deals with T5, Protein cereblon/Baculoviral IAP repeat-containing protein 2 (Homo sapiens). Kind of assay: PROTAC activity at CRBN/IAP in human MM1.S cells assessed as induction of cIAP1 degradation at 0.1 uM incubated for 3 hrs by western blot analysis. The procedure, abridged:
(§4)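 MM.1S cells treated with 0.1 μM compound for 3 h. Western blotting of lysates on PVDF with HRP/ECL detection.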

Assay [19] has as its target T6, Protein cereblon/Baculoviral IAP repeat-containing protein 3 (Homo sapiens). As to the kind of experiment: PROTAC activity at CRBN/IAP in human MM1.S cells assessed as induction of cIAP2 degradation at 0.1 uM incubated for 3 hrs by western blot analysis. The method, boiled down:
as §4

Assay [20] has as its target T1, Protein cereblon/E3 ubiquitin-protein ligase XIAP (Homo sapiens). Kind of assay: PROTAC activity at CRBN/IAP in human MM1.S cells assessed as induction of XIAP degradation at 0.1 uM incubated for 3 hrs by western blot analysis. The procedure, abridged:
as §4

Assay [21] concerns the target T5, Protein cereblon/Baculoviral IAP repeat-containing protein 2 (Homo sapiens). As to the kind of experiment: PROTAC activity at CRBN/IAP in human MM1.S cells assessed as induction of cIAP1 degradation pretreated for 1 hr with proteasome inhibitor, MG132 followed by incubation with drug for 3 hrs by western blot analysis.
The target of assay [22] is T6, Protein cereblon/Baculoviral IAP repeat-containing protein 3 (Homo sapiens). As to the kind of experiment: PROTAC activity at CRBN/IAP in human MM1.S cells assessed as induction of cIAP2 degradation pretreated for 1 hr with proteasome inhibitor, MG132 followed by incubation with drug for 3 hrs by western blot analysis.
For assay [23], the target named is T1, Protein cereblon/E3 ubiquitin-protein ligase XIAP (Homo sapiens). Kind of assay: PROTAC activity at CRBN/IAP in human MM1.S cells assessed as induction of XIAP degradation pretreated for 1 hr with proteasome inhibitor, MG132 followed by incubation with drug for 3 hrs by western blot analysis.
Assay [24] addresses T5, Protein cereblon/Baculoviral IAP repeat-containing protein 2 (Homo sapiens). As to the kind of experiment: PROTAC activity at CRBN/IAP in human MM1.S cells assessed as induction of cIAP1 degradation pretreated for 1 hr with ubiquitin-activating inhibitor, MLN7243 followed by incubation with drug for 3 hrs by western blot analysis.
In assay [25] the target is T6, Protein cereblon/Baculoviral IAP repeat-containing protein 3 (Homo sapiens). Kind of assay: PROTAC activity at CRBN/IAP in human MM1.S cells assessed as induction of cIAP2 degradation pretreated for 1 hr with ubiquitin-activating inhibitor, MLN7243 followed by incubation with drug for 3 hrs by western blot analysis.
The target in assay [26] is T1, Protein cereblon/E3 ubiquitin-protein ligase XIAP (Homo sapiens). Kind of assay: PROTAC activity at CRBN/IAP in human MM1.S cells assessed as induction of XIAP degradation pretreated for 1 hr with ubiquitin-activating inhibitor, MLN7243 followed by incubation with drug for 3 hrs by western blot analysis.
Assay [27] concerns the target T5, Protein cereblon/Baculoviral IAP repeat-containing protein 2 (Homo sapiens). Kind of assay: PROTAC activity at CRBN/IAP in human MM1.S cells assessed as induction of cIAP1 degradation at 100 nM incubated for 3 hrs by diaPASEF-based analysis. The procedure, abridged: as §3

Each structure is given as a SMILES string. Activity calls are given as the source filed them. No cut-off for these calls is given here.

T1 sequence (P98170 whole entry, looked up): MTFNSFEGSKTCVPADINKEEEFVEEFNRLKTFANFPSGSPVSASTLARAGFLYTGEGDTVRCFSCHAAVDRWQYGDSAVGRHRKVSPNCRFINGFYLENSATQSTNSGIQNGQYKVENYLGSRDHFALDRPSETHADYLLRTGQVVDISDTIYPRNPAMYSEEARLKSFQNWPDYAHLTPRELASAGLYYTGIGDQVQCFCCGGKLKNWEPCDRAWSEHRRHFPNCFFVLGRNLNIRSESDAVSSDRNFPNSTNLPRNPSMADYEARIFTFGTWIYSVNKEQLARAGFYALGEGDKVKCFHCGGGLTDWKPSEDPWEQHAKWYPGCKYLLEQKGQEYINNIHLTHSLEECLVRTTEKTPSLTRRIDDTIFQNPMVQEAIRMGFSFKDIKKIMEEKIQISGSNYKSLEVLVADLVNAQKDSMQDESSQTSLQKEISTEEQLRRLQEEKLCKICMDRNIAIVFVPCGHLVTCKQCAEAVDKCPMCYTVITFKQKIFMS
T1 sequence (Q96SW2 whole entry, looked up): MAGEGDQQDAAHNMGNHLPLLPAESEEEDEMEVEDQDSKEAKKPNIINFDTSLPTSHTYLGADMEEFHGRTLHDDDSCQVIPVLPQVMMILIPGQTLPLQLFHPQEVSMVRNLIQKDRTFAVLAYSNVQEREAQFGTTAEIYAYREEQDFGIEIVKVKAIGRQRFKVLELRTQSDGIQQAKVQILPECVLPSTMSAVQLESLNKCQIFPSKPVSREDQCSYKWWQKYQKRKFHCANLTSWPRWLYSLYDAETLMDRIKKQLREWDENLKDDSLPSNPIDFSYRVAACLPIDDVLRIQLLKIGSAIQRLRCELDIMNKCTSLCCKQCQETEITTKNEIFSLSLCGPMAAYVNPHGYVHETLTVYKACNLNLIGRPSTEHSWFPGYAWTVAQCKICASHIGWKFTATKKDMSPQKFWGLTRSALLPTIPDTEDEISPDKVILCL
T5 sequence (Q13490 whole entry, looked up): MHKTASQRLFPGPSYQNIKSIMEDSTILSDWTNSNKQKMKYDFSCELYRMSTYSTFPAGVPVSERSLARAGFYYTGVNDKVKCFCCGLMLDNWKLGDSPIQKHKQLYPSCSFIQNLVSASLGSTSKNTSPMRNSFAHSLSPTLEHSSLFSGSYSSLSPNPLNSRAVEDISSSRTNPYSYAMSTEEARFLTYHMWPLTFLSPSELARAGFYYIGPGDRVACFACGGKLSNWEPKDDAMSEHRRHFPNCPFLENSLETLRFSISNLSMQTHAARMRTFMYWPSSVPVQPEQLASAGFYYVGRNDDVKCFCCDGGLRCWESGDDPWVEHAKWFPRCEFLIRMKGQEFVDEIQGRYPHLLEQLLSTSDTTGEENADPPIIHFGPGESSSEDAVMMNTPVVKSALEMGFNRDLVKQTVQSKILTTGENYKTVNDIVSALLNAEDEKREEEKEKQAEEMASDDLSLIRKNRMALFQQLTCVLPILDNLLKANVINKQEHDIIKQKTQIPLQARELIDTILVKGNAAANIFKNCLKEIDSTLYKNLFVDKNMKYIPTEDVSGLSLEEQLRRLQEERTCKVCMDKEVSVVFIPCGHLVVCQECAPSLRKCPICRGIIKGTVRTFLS
T5 sequence (Q96SW2 whole entry, looked up): as the sequence (Q96SW2 whole entry, looked up) above
T6 sequence (Q13489 whole entry, looked up): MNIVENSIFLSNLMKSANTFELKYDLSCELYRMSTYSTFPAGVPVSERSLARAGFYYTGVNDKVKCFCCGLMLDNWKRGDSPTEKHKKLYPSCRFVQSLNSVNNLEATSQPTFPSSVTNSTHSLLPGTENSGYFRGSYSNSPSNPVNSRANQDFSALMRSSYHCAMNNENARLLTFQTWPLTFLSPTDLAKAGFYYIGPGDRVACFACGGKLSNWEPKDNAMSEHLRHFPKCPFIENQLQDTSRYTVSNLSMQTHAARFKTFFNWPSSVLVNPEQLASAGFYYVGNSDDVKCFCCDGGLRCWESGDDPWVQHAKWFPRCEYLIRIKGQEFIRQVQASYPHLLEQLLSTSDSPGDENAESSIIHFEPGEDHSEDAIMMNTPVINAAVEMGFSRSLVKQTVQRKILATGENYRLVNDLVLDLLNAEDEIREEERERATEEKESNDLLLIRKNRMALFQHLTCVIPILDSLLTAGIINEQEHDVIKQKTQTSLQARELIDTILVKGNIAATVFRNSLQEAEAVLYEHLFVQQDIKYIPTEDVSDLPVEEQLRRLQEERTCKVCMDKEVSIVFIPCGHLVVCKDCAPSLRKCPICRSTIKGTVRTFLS
T6 sequence (Q96SW2 whole entry, looked up): as the sequence (Q96SW2 whole entry, looked up) above
T4 sequence (P40337 whole entry, looked up): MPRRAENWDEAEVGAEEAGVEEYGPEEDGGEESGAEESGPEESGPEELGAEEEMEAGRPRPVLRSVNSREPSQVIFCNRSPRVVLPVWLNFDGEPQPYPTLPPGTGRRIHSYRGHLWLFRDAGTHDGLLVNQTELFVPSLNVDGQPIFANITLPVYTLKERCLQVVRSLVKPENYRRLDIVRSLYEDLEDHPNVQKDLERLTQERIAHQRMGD
T4 sequence (Q13490 whole entry, looked up): as the sequence (Q13490 whole entry, looked up) above
T3 sequence (P40337 whole entry, looked up): as the sequence (P40337 whole entry, looked up) above
T3 sequence (Q13489 whole entry, looked up): as the sequence (Q13489 whole entry, looked up) above
T2 sequence (P40337 whole entry, looked up): as the sequence (P40337 whole entry, looked up) above
T2 sequence (P98170 whole entry, looked up): as the sequence (P98170 whole entry, looked up) above
Chain of Protein cereblon/Zinc finger protein Aiolos (Homo sapiens) (Q96SW2 whole entry, looked up): as the sequence (Q96SW2 whole entry, looked up) above
Chain of Protein cereblon/Zinc finger protein Aiolos (Homo sapiens) (Q9UKT9 whole entry, looked up): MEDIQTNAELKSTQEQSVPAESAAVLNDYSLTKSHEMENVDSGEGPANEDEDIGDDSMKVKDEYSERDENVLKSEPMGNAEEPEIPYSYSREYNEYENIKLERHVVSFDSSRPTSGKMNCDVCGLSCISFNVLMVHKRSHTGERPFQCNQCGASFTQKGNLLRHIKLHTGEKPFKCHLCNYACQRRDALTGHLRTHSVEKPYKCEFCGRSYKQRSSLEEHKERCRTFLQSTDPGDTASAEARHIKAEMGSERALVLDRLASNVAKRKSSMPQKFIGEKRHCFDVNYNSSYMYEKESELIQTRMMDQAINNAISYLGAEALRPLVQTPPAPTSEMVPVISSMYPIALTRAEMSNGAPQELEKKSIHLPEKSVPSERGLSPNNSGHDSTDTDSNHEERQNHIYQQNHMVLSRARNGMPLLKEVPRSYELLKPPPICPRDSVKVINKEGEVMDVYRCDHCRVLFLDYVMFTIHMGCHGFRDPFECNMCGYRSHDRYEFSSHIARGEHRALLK

With `CN[C@@H](C)C(=O)N[C@H](C(=O)N1C[C@@H](Oc2cccc(OCCOCCCCCCOCCCCCCNc3cccc4c3C(=O)N(C3CCC(=O)N(C)C3=O)C4=O)c2)C[C@H]1C(=O)N[C@@H]1CCCc2ccccc21)C1CCCCC1` (some centres not stated), in [1], the outcome was inactive.

With `CN[C@@H](C)C(=O)N[C@H](C(=O)N1C[C@@H](Oc2cccc(OCCCCCCOCCCCCCOCCCCCCOc3cc(-c4scnc4C)ccc3CNC(=O)[C@@H]3C[C@@H](O)CN3C(=O)[C@H](C(C)C)N3Cc4ccccc4C3=O)c2)C[C@H]1C(=O)N[C@@H]1CCCc2ccccc21)C1CCCCC1`, the result in assay [2], in [3] and in assay [4] was Active. The outcome in assay [5], in assay [6] and in assay [7] was inactive.

With `CN[C@@H](C)C(=O)N[C@H](C(=O)N1C[C@@H](Oc2cccc(OCCOCCCCCCOCCCCCCNc3cccc4c3C(=O)N(C3CCC(=O)NC3=O)C4=O)c2)C[C@H]1C(=O)N[C@@H]1CCCc2ccccc21)C1CCCCC1` (some centres not stated), the result in [8], in [9] and in assay [27] was Active. Also, the Activity entry in assay [10] is “Dose-Dependent Effect”; in assay [11] it was “Dose-Dependent Effect”; in assay [12], “Dose-Dependent Effect”; in assay [13] it was “Tde”; in [14], “Tde”; in assay [15], “Tde”. In addition, the Activity in assay [16], in assay [17], in [18], in assay [19] and in assay [20] was 100% throughout. Further, the result in assay [21], in assay [22], in assay [23], in assay [24], in assay [25] and in assay [26] was inactive.
